Measurements from ChEMBL document CHEMBL1125296, “Structure-activity relationships associated with 3,4,5-triphenyl-1H-pyrazole-1-nonanoic acid, a nonprostanoid prostacyclin mimetic” (J Med Chem, 1992).

How the values were obtained:
[1] = organism: Homo sapiens; assay: Inhibition of ADP-induced human platelet aggregation; format: functional, organism-based
Outline: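 Human blood drawn into 1/10 volume 3.8% sodium citrate, spun 10 min at 140g for platelet-rich plasma; compound in DMSO added to PRP 3 min before ADP (5.86 μM); aggregation followed by Born aggregometry (Mustard modification) against vehicle controls; IC50 from dose-response curves.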

[2] = biological target: Prostacyclin receptor (Homo sapiens, UniProt P43119); assay: IC50 value was evaluated by measuring the displacement of [3H]iloprost from Prostaglandin I2 receptor
Outline: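 Platelet plasma membranes (200 μg) incubated with 5 nM [3H]iloprost in 10 mM MgCl2, 1 mM EGTA, 50 mM Tris/HCl pH 7.4 at 0-4 °C for 90-120 min; diluted with ice-cold Tris buffer, rapidly filtered on GF/C, washed four times, bound radioactivity counted by scintillation; IC50 for displacement.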

Chain of Prostacyclin receptor (P43119 whole entry): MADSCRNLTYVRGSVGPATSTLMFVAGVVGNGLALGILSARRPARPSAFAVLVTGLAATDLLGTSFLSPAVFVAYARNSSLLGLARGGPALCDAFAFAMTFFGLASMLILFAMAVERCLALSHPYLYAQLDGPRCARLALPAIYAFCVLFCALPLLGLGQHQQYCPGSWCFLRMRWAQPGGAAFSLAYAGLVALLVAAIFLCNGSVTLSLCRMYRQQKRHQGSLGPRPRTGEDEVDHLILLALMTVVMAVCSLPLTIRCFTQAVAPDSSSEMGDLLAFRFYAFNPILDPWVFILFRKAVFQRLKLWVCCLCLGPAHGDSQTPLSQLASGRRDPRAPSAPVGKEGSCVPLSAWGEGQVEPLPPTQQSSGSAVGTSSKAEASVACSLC

Row | SMILES | IC50 [1] | IC50 [2]
1 | O=C(O)CCCCCCCn1cc(-c2ccccc2)c(-c2ccccc2)n1 | > 85 µM | 
2 | O=C(O)CCCCCCCCn1cc(-c2ccccc2)c(-c2ccccc2)n1 | 4.5 µM | 0.35 µM
3 | N#CCCCCCCCCn1nc(-c2ccccc2)c(-c2ccccc2)c1-c1ccccc1 | > 72 µM | 
4 | CS(=O)(=O)NC(=O)CCCCCCCCn1nc(-c2ccccc2)c(-c2ccccc2)c1-c1ccccc1 | 5.9 µM | 
5 | O=C(O)COCCCCCCn1nc(-c2ccccc2)c(-c2ccccc2)c1-c1ccccc1 | 0.44 µM | 
6 | O=C(O)CCCCCCCCn1cc(-c2ccccc2)cn1 | > 105 µM | > 10 µM
7 | O=C(O)CCCCCCn1ncc(-c2ccccc2)c1-c1ccccc1 | > 92 µM | 
8 | O=C(O)CCCCCCCn1ncc(-c2ccccc2)c1-c1ccccc1 | 1.5 µM | 0.16 µM
9 | O=C(O)CCCCCCCCCn1ncc(-c2ccccc2)c1-c1ccccc1 | > 82 µM | 
10 | O=C(O)CSCCCCCCn1nc(-c2ccccc2)c(-c2ccccc2)c1-c1ccccc1 | 0.87 µM | 
11 | CNC(=O)CCCCCCCCn1nc(-c2ccccc2)c(-c2ccccc2)c1-c1ccccc1 | > 68 µM | 
12 | O=C(O)CS(=O)(=O)CCCCCCn1nc(-c2ccccc2)c(-c2ccccc2)c1-c1ccccc1 | 22 µM | 
13 | O=C(O)CCCCCCCCn1ncc(-c2ccccc2)c1-c1ccccc1 | 5.8 µM | 0.7 µM
14 | O=C(O)CCCCCCCCn1nc(-c2ccccc2)cc1-c1ccccc1 | > 66 µM | > 10 µM
15 | CC(C)(C)OC(=O)COCCCCCCn1nc(-c2ccccc2)c(-c2ccccc2)c1-c1ccccc1 | > 62 µM | 
16 | O=C(O)CCCCCCCCCn1cc(-c2ccccc2)c(-c2ccccc2)n1 | > 81 µM | 
17 | O=C(O)CCCCCCn1cc(-c2ccccc2)c(-c2ccccc2)n1 | > 92 µM | 
18 | c1ccc(-c2nn(CCCCCCCCc3nnn[nH]3)c(-c3ccccc3)c2-c2ccccc2)cc1 | 1.04 µM | 
19 | COC(=O)CCCCCCCCn1nc(-c2ccccc2)c(-c2ccccc2)c1-c1ccccc1 | 4.3 µM | 
20 | O=C(O)C[S+]([O-])CCCCCCn1nc(-c2ccccc2)c(-c2ccccc2)c1-c1ccccc1 (stereo not given) | 6.5 µM | 

The next lines start with the values.

Row | IC50 [1] | IC50 [2] | SMILES
21 | 18.6 µM |  | O=C(O)CCCCCCCCCCn1nc(-c2ccccc2)c(-c2ccccc2)c1-c1ccccc1
22 | 5.5 µM |  | O=C(O)CCCCCCCCCn1nc(-c2ccccc2)c(-c2ccccc2)c1-c1ccccc1
23 | > 78 µM |  | O=C(O)CCCCCn1nc(-c2ccccc2)c(-c2ccccc2)c1-c1ccccc1
24 | 0.4 µM | 0.16 µM | O=C(O)CCCCCCCCn1nc(-c2ccccc2)c(-c2ccccc2)c1-c1ccccc1
25 | > 68 µM |  | O=C(O)CCCCCCCCn1nc(-c2ccccc2)c(Cc2ccccc2)c1-c1ccccc1
26 | 22.4 µM |  | O=C(O)CCCCCCn1nc(-c2ccccc2)c(-c2ccccc2)c1-c1ccccc1
27 | 3.4 µM |  | O=C(O)CCCCCCCn1nc(-c2ccccc2)c(-c2ccccc2)c1-c1ccccc1
28 | > 79 µM |  | CCc1c(-c2ccccc2)nn(CCCCCCCCC(=O)O)c1-c1ccccc1
29 | 33 µM |  | NC(=O)CCCCCCCCn1nc(-c2ccccc2)c(-c2ccccc2)c1-c1ccccc1
